Measured values from article PMC6172068 (Cancer Science, 2018).

Key:
c-Kit = conditions: cited from earlier work
[1] = system: FLT3 receptors expressing F691 gatekeeper mutations; conditions: leukemic cells; cited from earlier work
[2] = system: relapsed/refractory (R/R) acute myeloid leukemia (AML); experiment: Antileukemic activity; assay type: in vivo, Japanese patients
Procedure, shortened: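 Adults (≥18 years) with relapsed/refractory AML took an oral test compound once daily in escalating cohorts (20–300 mg/d). Cycle 0 was a single dose with 2-day observation, followed by 28-day cycles. Marrow aspirates or biopsies were taken at screening, Cycle 1 Day 28, Day 1 of later cycles and end of treatment. CR, CRp and CRi followed International Working Group criteria. The full analysis set was used.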

AXL = conditions: preclinical studies; cited from earlier work
[3] = 12-lead electrocardiogram QT interval; assay type: in vivo, Japanese patients
Urine pharmacokinetics = assay type: in vivo, Japanese patients
[4] = system: FLT3 receptors expressing FLT3-TKD D835 mutations; conditions: leukemic cells; cited from earlier work
[5] = system: leukocyte receptor tyrosine kinase; conditions: preclinical studies; cited from earlier work
[6] = FLT3 mutation-negative patients, Total (n = 11)
[7] = FLT3 mutation-positive patients, 20 mg (n = 1)
[8] = FLT3 mutation-positive patients, 40 mg (n = 1)
[9] = FLT3 mutation-positive patients, 80 mg (n = 1)
[10] = FLT3 mutation-positive patients, 200 mg (n = 2)
[11] = patients with mutated FLT3 (n = 5), 1 patient
[12] = patients with wild-type FLT3 (n = 11), 1 patient
[13] = one patient who received 20 mg/d

CCc1nc(C(N)=O)c(Nc2ccc(N3CCC(N4CCN(C)CC4)CC3)c(OC)c2)nc1NC1CCOCC1 [gilteritinib]
inhibitory effect on c-Kit (c-Kit): minimal inhibitory effect
inhibition of FLT3 receptors expressing F691 gatekeeper mutations [1]: weak inhibitor
CR ([2]; All patients, 20 mg (n = 1)): 0 n (%, [95% CI])
CRc (CR plus CRp plus CRi) ([2]; All patients, 20 mg (n = 1)): 1 (100 [2.5, 100]) n (%, [95% CI])
CRi ([2]; All patients, 20 mg (n = 1)): 1 (100 [2.5, 100]) n (%, [95% CI])
CRp ([2]; All patients, 20 mg (n = 1)): 0 n (%, [95% CI])
ORR (CRc plus PR) ([2]; All patients, 20 mg (n = 1)): 1 (100 [2.5, 100]) n (%, [95% CI])
PR ([2]; All patients, 20 mg (n = 1)): 0 n (%, [95% CI])
CR ([2]; All patients, 40 mg (n = 3)): 0 n (%, [95% CI])
CRc (CR plus CRp plus CRi) ([2]; All patients, 40 mg (n = 3)): 0 n (%, [95% CI])
CRi ([2]; All patients, 40 mg (n = 3)): 0 n (%, [95% CI])
CRp ([2]; All patients, 40 mg (n = 3)): 0 n (%, [95% CI])
CR ([2]; All patients, 80 mg (n = 4)): 1 (25 [0.6, 80.6]) n (%, [95% CI])
CRc (CR plus CRp plus CRi) ([2]; All patients, 80 mg (n = 4)): 1 (25 [0.6, 80.6]) n (%, [95% CI])
CRi ([2]; All patients, 80 mg (n = 4)): 0 n (%, [95% CI])
CRp ([2]; All patients, 80 mg (n = 4)): 0 n (%, [95% CI])
ORR (CRc plus PR) ([2]; All patients, 80 mg (n = 4)): 2 (50 [6.8, 93.2]) n (%, [95% CI])
PR ([2]; All patients, 80 mg (n = 4)): 1 (25 [0.6, 80.6]) n (%, [95% CI])
CR ([2]; All patients, 120 mg (n = 2)): 0 n (%, [95% CI])
CRc (CR plus CRp plus CRi) ([2]; All patients, 120 mg (n = 2)): 1 (50 [1.3, 98.7]) n (%, [95% CI])
CRi ([2]; All patients, 120 mg (n = 2)): 1 (50 [1.3, 98.7]) n (%, [95% CI])
CRp ([2]; All patients, 120 mg (n = 2)): 0 n (%, [95% CI])
ORR (CRc plus PR) ([2]; All patients, 120 mg (n = 2)): 1 (50 [1.3, 98.7]) n (%, [95% CI])
PR ([2]; All patients, 120 mg (n = 2)): 0 n (%, [95% CI])
CR ([2]; All patients, 200 mg (n = 7)): 0 n (%, [95% CI])
CRc (CR plus CRp plus CRi) ([2]; All patients, 200 mg (n = 7)): 4 (57.1 [18.4, 90.1]) n (%, [95% CI])
CRi ([2]; All patients, 200 mg (n = 7)): 1 (14.3 [0.4, 57.9]) n (%, [95% CI])
CRp ([2]; All patients, 200 mg (n = 7)): 3 (42.9 [9.9, 81.6]) n (%, [95% CI])
ORR (CRc plus PR) ([2]; All patients, 200 mg (n = 7)): 4 (57.1 [18.4, 90.1]) n (%, [95% CI])
PR ([2]; All patients, 200 mg (n = 7)): 0 n (%, [95% CI])
CR ([2]; All patients, 300 mg (n = 2)): 0 n (%, [95% CI])
CRc (CR plus CRp plus CRi) ([2]; All patients, 300 mg (n = 2)): 0 n (%, [95% CI])
CRi ([2]; All patients, 300 mg (n = 2)): 0 n (%, [95% CI])
CRp ([2]; All patients, 300 mg (n = 2)): 0 n (%, [95% CI])
ORR (CRc plus PR) ([2]; All patients, 300 mg (n = 2)): 0 n (%, [95% CI])
PR ([2]; All patients, 300 mg (n = 2)): 0 n (%, [95% CI])
CRc ([2]; FAS, all doses, 7 of 19 patients, 95% CI: 16.3, 61.6): 36.8%
ORR ([2]; FAS, all doses, n = 9/19, 95% CI: 24.4, 71.1): 47.4%
Median duration of CRc ([2]; FAS, 95% CI: 28.0, 116.0): 86.5 days
Median duration of remission ([2]; FAS, 95% CI: 28.0, 139.0): 113.5 days
CR [2, 6]: 1 (9.1 [0.2, 41.3]) n (%, [95% CI])
CRc (CR plus CRp plus CRi) [2, 6]: 3 (27.3 [6.0, 61.0]) n (%, [95% CI])
CRi [2, 6]: 0 n (%, [95% CI])
CRp [2, 6]: 2 (18.2 [2.3, 51.8]) n (%, [95% CI])
ORR (CRc plus PR) [2, 6]: 4 (36.4 [10.9, 69.2]) n (%, [95% CI])
PR [2, 6]: 1 (9.1 [0.2, 41.3]) n (%, [95% CI])
CRc ([2]; FLT3 mutation-positive patients (n = 5), 95% CI: 14.7, 94.7): 60%
ORR ([2]; FLT3 mutation-positive patients (n = 5), 95% CI: 28.4, 99.5): 80%
CR [2, 7]: 0 n (%, [95% CI])
CRc (CR plus CRp plus CRi) [2, 7]: 1 (100 [2.5, 100]) n (%, [95% CI])
CRi [2, 7]: 1 (100 [2.5, 100]) n (%, [95% CI])
CRp [2, 7]: 0 n (%, [95% CI])
ORR (CRc plus PR) [2, 7]: 1 (100 [2.5, 100]) n (%, [95% CI])
PR [2, 7]: 0 n (%, [95% CI])
CR [2, 8]: 0 n (%, [95% CI])
CRc (CR plus CRp plus CRi) [2, 8]: 0 n (%, [95% CI])
CRi [2, 8]: 0 n (%, [95% CI])
CRp [2, 8]: 0 n (%, [95% CI])
ORR (CRc plus PR) [2, 8]: 0 n (%, [95% CI])
PR [2, 8]: 0 n (%, [95% CI])
CR [2, 9]: 0 n (%, [95% CI])
CRc (CR plus CRp plus CRi) [2, 9]: 0 n (%, [95% CI])
CRi [2, 9]: 0 n (%, [95% CI])
CRp [2, 9]: 0 n (%, [95% CI])
ORR (CRc plus PR) [2, 9]: 1 (100 [2.5, 100]) n (%, [95% CI])
PR [2, 9]: 1 (100 [2.5, 100]) n (%, [95% CI])
CR [2, 10]: 0 n (%, [95% CI])
CRc (CR plus CRp plus CRi) [2, 10]: 2 (100 [15.8, 100]) n (%, [95% CI])
CRi [2, 10]: 1 (50 [1.3, 98.7]) n (%, [95% CI])
CRp [2, 10]: 1 (50 [1.3, 98.7]) n (%, [95% CI])
ORR (CRc plus PR) [2, 10]: 2 (100 [15.8, 100]) n (%, [95% CI])
PR [2, 10]: 0 n (%, [95% CI])
Median duration of CRc ([2]; FLT3 mutation-positive patients, 95% CI: 30.0, 116.0): 63.0 days
Median duration of remission ([2]; FLT3 mutation-positive patients, 95% CI: 30.0, not evaluable): 89.5 days
CR with incomplete platelet recovery [2, 11]: 20%
partial remission (PR) [2, 11]: 20%
CR with incomplete hematologic recovery ([2]; patients with mutated FLT3 (n = 5), 2 patients): 40%
CR [2, 12]: 9.1%
PR [2, 12]: 9.1%
CR with incomplete platelet recovery ([2]; patients with wild-type FLT3 (n = 11), 2 patients): 18.2%
CRc ([2]; patients without FLT3 mutations (n = 11), 95% CI: 6.0, 61.0): 27.3%
ORR ([2]; patients without FLT3 mutations (n = 11), 95% CI: 10.9, 69.2): 36.4%
Median duration of CRc ([2]; patients without FLT3 mutations, 95% CI: 28.0, 111.0): 69.5 days
Median duration of remission ([2]; patients without FLT3 mutations, 95% CI: 28.0, 127.0): 111.0 days
inhibition of AXL (AXL): robust inhibitor
possible treatment-related prolongation of the QTcF interval ([3]; 1 patient, 40 mg/d dose cohort): 4.2%
prolonged QT interval identified as an AE ([3]; 2 patients (20 mg/d and 40 mg/d)): 8.3%
patients with maximum QTcF change of >30 ms ([3]; 5 of 22 evaluable patients): 22.7%
patients with prolonged QT interval of >450 ms (QTcF) ([3]; 9 of 24 patients): 37.5%
maximum postbaseline QTcF change from baseline [3, 13]: 65 ms
mean maximum postbaseline QTcF [3, 13]: 486 ms
mean percentage of unchanged excreted gilteritinib (urine) (Urine pharmacokinetics; after a single dose (data not shown)): ≤ 3.6%
mean percentage of unchanged excreted gilteritinib (urine) (Urine pharmacokinetics; after multiple doses): ≤ 13.1%
inhibition of FLT3 receptors expressing FLT3-TKD D835 mutations [4]: strongly inhibited
inhibition of leukocyte receptor tyrosine kinase [5]: robust inhibitor
